Screening results deposited in PubChem by several laboratories.
TMEM16A act – mouse TMEM16A channel activation, primary screen. Q8BHY3. HEK293 TMEM16A/YFP-H148Q/I152L, iodide quench fluorescence; hits give low values. B-score at 10 µM. 340,000 compounds, 0.3% hits;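 active = fluorescence-ratio B-score plate-corrected deviation score at least 3 library SD below zero, with starting fluorescence score within 5 deviations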;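 also: channel opened by trigger with iodide after compound preincubation; score built on the fluorescence ratio of max minus min over baseline; more negative score means more quench and so TMEM16A activation or potentiation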
Hep lipid drop – hepatic lipid droplet formation modulation. AML12 mouse hepatocytes, oleate lipid droplets, BODIPY imaging. inhibition, % at 6.5 µM. 240,000 compounds, 0.4% hits. AID 1656;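 active = lipid droplet intensity inhibited by at least 50%, with more than 500 cells counted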
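Technique: fluorescence imaging, 20x objective, two fields per well / Assay system: AML12 hepatocytes (mouse) / Measure: % inhibition of lipid droplet signal / Doses: 6.5 µM single-point dosing / Incubation: overnight exposure / Reagent: 100 µM oleic acid challenge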
CHOP UPR activ – apoptotic UPR (CHOP) activation; CHO-CHOP luciferase reporter, luminescence; percent of tunicamycin response over DMSO baseline; 330,000 compounds, 0.34% hits; AID 449763; activation, % at 10 µM;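 active = at 10 µM dose, activation of 40% or more, normalized to positive control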;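 also: 100% = tunicamycin at 10 µg/mL and 0% = DMSO alone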
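System: CHO-CHOP luciferase reporter cell line; amount: 500 cells/well; buffer or medium: F12 medium containing 10% fetal bovine serum; incubation: 6 h compound exposure at 37 °C after overnight seeding; measured by: luciferase luminescence after 10 min with Steady-Glo reagent; evaluation: % reporter activation, DMSO baseline versus tunicamycin full activation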
TMEM16A inh – inhibitors of mouse TMEM16A calcium-activated chloride channel; 310,000 compounds, 1.2% hits; HEK293 TMEM16A/YFP iodide influx fluorescence, ionomycin; AID 588511; Q8BHY3; normalized B-score (activity score, 25-100; higher = stronger inhibition) at 10 µM;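 active = ratio plate-corrected score three or more library SD toward inhibition, starting fluorescence score within five deviations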;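 also: score derived from kinetic fluorescence span divided by baseline fluorescence per well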
CHOP inhibitor – blocks CHOP induction under ER stress. CHO-K1 CHOP-promoter luciferase, tunicamycin-induced, 15-18 h. inhibition, % at 10 µM. 220,000 compounds, 3.8% hits. AID 2732;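 active = compounds that reduced the stress-induced luciferase reporter signal by more than about 70% of percent inhibition, limit read from the data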;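 also: 0% = tunicamycin plus vehicle and 100% = wells without tunicamycin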
UPR XBP1 act – activators of adaptive arm of unfolded protein response (XBP1); CHO-XBP1 luciferase reporter, IRE1-XBP1 UPR activation, luminescence; percent of tunicamycin response, DMSO as zero; activation, % at 20 µM; 330,000 compounds, 0.33% hits;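 active = versus positive control, 20 µM dose yields 30% or more activation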;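 also: 100% = tunicamycin at 10 µg/mL and 0% = DMSO only wells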
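Signal: luciferase luminescence; Assay system: CHO-XBP1 luciferase reporter cells; Amount: one thousand reporter cells per well; Dosing: 20 µM single concentration, DMSO 1%; Benchmarks: high control tunicamycin 10 µg/mL final, low control DMSO vehicle only; Schedule: 6 h compound exposure at 37 °C, 5% CO2; Evaluation: percent activation relative to tunicamycin reference.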
TMEM16A reconf – re-confirmation of mouse TMEM16A chloride channel inhibitors. shares compounds with TMEM16A inh. AID 652189. 2,300 compounds, 39% hits. inhibition, % at 10 µM. HEK293 TMEM16A/YFP-H148Q, iodide quench fluorescence; ionomycin added to raise cell calcium;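 active = mean duplicate percent inhibition, scaled so buffer wells are 0 and the reference blocker 100, over three buffer SD above buffer mean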
HEK293 Ca mobil – alters calcium mobilization in TMEM16A HEK293 cells, counter-screen | shares compounds with TMEM16A inh | TMEM16A/YFP HEK293, Fluo4 calcium mobilization | calcium response (% of ionomycin), % at 10 µM | 2,300 compounds, 2% hits | AID 652231;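 active = duplicate-averaged calcium signal over 20% of the ionomycin maximum, relative to buffer baseline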;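 also: each well's signal is peak minus trough fluorescence divided by its pre-addition baseline; 0% = buffer wells and 100% = ionomycin wells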
YFP-HEK293 quench – parental YFP-HEK293 iodide quench counter-screen activity | 2,300 tested, under 10 active | shares compounds with TMEM16A inh | ionomycin | YFP ratio F(max-min)/F0 at 10 µM;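 active = yellow fluorescent protein signal ratio exceeding the buffer control mean by over 5 SD of those controls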;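 also: ratio is mean of duplicate wells from kinetic YFP trace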
ClC-1 inh – selectivity of TMEM16A inhibitors: inhibition of rat ClC-1 chloride channel. 2,300 tested, under 10 active. ratio percent, % at 10 µM. shares compounds with TMEM16A inh. AID 652236. CHO ClC-1-YFP, iodide influx fluorescence quench; iodide control reads 0, buffer control 100;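 active = duplicate-mean ratio percent above the mean of iodide-only control wells, which defines zero, plus 5 of their SD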;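 also: higher percent means stronger block of ClC-1 iodide influx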
Target sequence (P35524 whole entry, looked up): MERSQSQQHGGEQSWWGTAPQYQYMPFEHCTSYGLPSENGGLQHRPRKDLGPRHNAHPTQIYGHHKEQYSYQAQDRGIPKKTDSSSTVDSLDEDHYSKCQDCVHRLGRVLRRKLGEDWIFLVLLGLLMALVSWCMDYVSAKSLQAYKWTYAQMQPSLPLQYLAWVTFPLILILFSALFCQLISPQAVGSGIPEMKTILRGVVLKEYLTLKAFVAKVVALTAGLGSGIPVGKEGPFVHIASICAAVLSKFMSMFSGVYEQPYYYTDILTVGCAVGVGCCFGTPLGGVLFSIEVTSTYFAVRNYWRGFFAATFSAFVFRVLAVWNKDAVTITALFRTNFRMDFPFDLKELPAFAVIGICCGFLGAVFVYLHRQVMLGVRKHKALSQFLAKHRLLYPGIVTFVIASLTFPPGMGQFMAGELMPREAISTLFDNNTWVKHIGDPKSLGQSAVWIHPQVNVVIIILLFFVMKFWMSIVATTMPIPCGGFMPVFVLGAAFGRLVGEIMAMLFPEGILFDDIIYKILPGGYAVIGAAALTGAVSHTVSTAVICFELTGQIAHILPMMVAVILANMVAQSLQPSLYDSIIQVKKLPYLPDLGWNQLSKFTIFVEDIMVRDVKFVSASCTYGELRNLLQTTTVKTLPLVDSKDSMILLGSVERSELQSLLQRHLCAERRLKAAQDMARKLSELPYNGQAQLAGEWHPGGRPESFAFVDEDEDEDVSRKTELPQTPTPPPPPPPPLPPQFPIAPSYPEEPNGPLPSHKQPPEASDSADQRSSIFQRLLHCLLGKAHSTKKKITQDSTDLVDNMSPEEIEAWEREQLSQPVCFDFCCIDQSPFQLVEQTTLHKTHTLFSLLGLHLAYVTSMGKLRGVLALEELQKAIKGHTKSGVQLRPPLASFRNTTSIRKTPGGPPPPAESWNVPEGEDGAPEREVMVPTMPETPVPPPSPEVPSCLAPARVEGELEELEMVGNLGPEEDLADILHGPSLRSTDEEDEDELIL
* hit, by the source's call; i = inactive; nt = no result shown. Shown are actives, neighbours in structure and some others; about 4.2% of the full set was active somewhere.

SMILES	TMEM16A act	Hep lipid drop	CHOP UPR activ	TMEM16A inh	CHOP inhibitor	UPR XBP1 act	TMEM16A reconf	HEK293 Ca mobil	YFP-HEK293 quench	ClC-1 inh
Cc1cccc(NC(=O)CN(C)C(=O)C2CC2)c1C	i	nt	-1	nt	nt	-1	nt	nt	nt	nt
COc1cccc(/C=c2\sc3nc(-c4cccs4)nn3c2=O)c1OC	i	nt	-1	i	2	0	nt	nt	nt	nt
COc1cc(CNS(=O)(=O)c2ccc3c(c2)CC(C)N3C(=O)C2CCC2)cc(OC)c1OC (stereo not given)	i	27	2	25*	nt	-7	i	i	-1	-13
CCOc1ccc(Cn2c(C)nc([N+](=O)[O-])c2SCC(O)CCl)cc1[N+](=O)[O-] (stereo not given)	i	-16	1	i	6	2	nt	nt	nt	nt
CC(=O)c1ccc(N2CCN(C(=O)C3CCN(S(=O)(=O)c4cccs4)CC3)CC2)cc1	i	-5	2	i	nt	-1	nt	nt	nt	nt
O=C(c1cccs1)N1CCN(C(=O)C2CCCO2)CC1 (stereo not given)	i	3	0	100*	7	0	i	i	-1	3
COc1ccc(C(=O)OCCc2ccc(O)cc2)cc1	i	5	3	25*	-10	7	i	i	-1	-4
CC(C)(C)NC(=O)/C(=C/c1ccco1)c1ccccc1	i	nt	1	i	28	6	nt	nt	nt	nt
O=C(NC1CCCC1)C(c1ccccn1)N(C(=O)c1csnn1)c1ccc(F)cc1 (stereo not given)	i	-1	2	i	nt	0	nt	nt	nt	nt
O=C(c1ccc(N2CCN(C(=O)c3ccccc3Br)CC2)cc1)c1cccc(F)c1	i	-43	-1	100*	nt	-6	17%*	i	-1	-10
O=C(Nc1ccc2c(c1)OCO2)N1CCN(C(=O)C2CCCO2)CC1 (stereo not given)	i	-7	0	25*	29	-2	i	i	-1.1	-4
O=c1c2c(c(-c3ccccc3)nn1Cc1ccccc1)CCCC2	i	-37	1	i	nt	-5	nt	nt	nt	nt
COCC(=O)N1CCC(Oc2ccc(C(=O)N(C)CCCC3CCCC3)cc2)CC1	i	-2	-3	i	nt	-7	nt	nt	nt	nt
CCC1=C(OC(=O)N(CC)CC)N2C(=O)OC(=NCCc3c[nH]c4ccccc34)[C@]2(Cc2ccccc2)[C@H]2C1=CC[C@H]1C(=O)N(CC(=O)OC)C(=O)[C@H]12	i	-15	3	i	11	3	nt	nt	nt	nt
O=C(CNC(=O)c1ccccc1F)NNC(=O)c1ccccc1O	i	nt	2	i	nt	-3	nt	nt	nt	nt
COc1ccc(Cl)cc1NC(=O)C(C)N(C)Cc1ccc(C(F)(F)F)cc1 (stereo not given)	i	-37	4	100*	49	1	i	i	-0.83	-6
CCN(c1ccccc1)S(=O)(=O)c1cc(NC(=O)Nc2ccccc2C#N)ccc1Cl	i	11	0	25*	13	0	i	i	-1	-6
Cc1ccsc1/C=N/Nc1ccc(C(=O)O)cc1	i	1	-9	i	nt	-10	nt	nt	nt	nt
COc1ccc(-c2noc(=O)n2Cc2ccccc2Cl)cc1	i	nt	0	i	nt	-4	nt	nt	nt	nt
Cc1ccc(OCc2ccc(C(=O)N3CCCC3)o2)cc1C	i	-16	3	25*	nt	-1	i	i	-1.2	-14
COC(=O)c1cc(CSc2nc3ccccc3c(=O)n2C)oc1C	i	-18	5	100*	nt	4	34%*	i	-1.1	-12
Nc1cccc2c1C(=O)N(CC(=O)NC13CC4CC(CC(C4)C1)C3)C2=O	i	2	-1	i	23	-2	nt	nt	nt	nt
CC1=C(C(=O)OCc2ccccc2)C(c2ccc(-c3ccccc3)cc2)NC(=O)N1CCCCCC(=O)O (stereo not given)	i	6	1	100*	5	1	31%*	i	-1.1	-59
COc1ccc(S(=O)(=O)NCC(=O)NCc2cc(=O)n(C)c(=O)n2C)cc1	i	-1	7	i	nt	-2	nt	nt	nt	nt
CC(C)CNC(=S)N1CCC(c2nc(-c3ccc(F)cc3)no2)CC1	i	-3	-2	100*	39	0	i	i	-1	-12
SMILES	TMEM16A act	Hep lipid drop	CHOP UPR activ	TMEM16A inh	CHOP inhibitor	UPR XBP1 act	TMEM16A reconf	HEK293 Ca mobil	YFP-HEK293 quench	ClC-1 inh
CCC1CCCCN1CCCNC(=O)c1ccc(N2CCCC2=O)cc1 (stereo not given)	i	-17	-2	i	nt	-3	nt	nt	nt	nt
CCCc1cc(-c2ccc3c(c2)COc2c4ccccc4nn2-3)on1	i	nt	3	i	nt	-3	nt	nt	nt	nt
O=C(NCCC1=CCCCC1)c1ccc(Cl)c(S(=O)(=O)N2CCOCC2)c1	i	13	0	i	57	0	nt	nt	nt	nt
CCc1ccccc1N(C)C(=O)CCc1nc(-c2ccc(C)cc2)no1	i	nt	1	100*	77*	-2	i	i	-1.1	6
O=S(=O)(Nc1nc2ccccc2nc1OCC(F)(F)F)c1cccs1	i	7	-2	25*	-5	0	i	i	-0.95	-1
Nc1ccc(S(=O)(=O)NC2(C(F)(F)F)NC(=O)N(Cc3ccccc3)C2=O)cc1 (stereo not given)	i	-3	-2	i	nt	-2	nt	nt	nt	nt
COc1ccc(OCCCC(=O)NCC(C)C)cc1	i	5	-1	i	54	-3	nt	nt	nt	nt
COc1ccc(N(CC(=O)NCCSCc2ccc(C)cc2)S(=O)(=O)c2ccccc2)cc1	i	-17	1	25*	nt	-4	i	i	-1.2	0
CC(C)=CCc1cc(-c2oc3cc(O)cc(O)c3c(=O)c2O)ccc1O	i	nt	1	i	nt	2	nt	nt	nt	nt
CCCOC(=S)Nc1ccccc1	i	0	0	i	41	4	nt	nt	nt	nt
Oc1ccc(Cl)cc1CNc1cnc2ccccc2c1	i	7	2	i	nt	-1	nt	nt	nt	nt
